From ChEMBL document CHEMBL1158705, “Dihydrochalcones from the leaves of Pieris japonica” (2005)

Test: Inhibition of LPS-induced mouse B cells proliferation assessed as [3H]TdR incorporation at 0.1 uM […]
Format: functional
In short: (§1)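 Mouse spleen cells (4 × 10^6/well) were cultured with test compound plus a selective stimulus: concanavalin A at 5 µg/mL for T cells, or E. coli LPS for B cells. Incubation was 48 h at 37 °C in 5% CO2, with a 0.25 µCi/well 3H-thymidine pulse over the final 6 h. Incorporated radioactivity was read by liquid scintillation, as the mean of triplicates, with Student t-test versus control.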
Work on `COc1cc(O)c(C(=O)CCc2ccc(O)cc2)c(O[C@@H]2O[C@H](CO)[C@@H](O)[C@H](O)[C@H]2O)c1` [ASEBOTIN] yielded an Activity of 47400 cpm. `COc1c(O[C@@H]2O[C@H](CO)[C@@H](O)[C@H](O)[C@H]2O)cc(C(=O)CCc2ccc(O)cc2)cc1O[C@@H]1O[C@H](CO)[C@@H](O)[C@H](O)[C@H]1O` showed an Activity of 30900 cpm. `COc1cc(O)c(C(=O)CCc2ccc(O)cc2)c(O)c1` [ASEBOGENIN] gave an Activity of 32500 cpm. With `COc1cc(O)c(C(=O)CCc2ccc(O)c(O)c2)c(O[C@@H]2O[C@H](CO)[C@@H](O)[C@H](O)[C@H]2O)c1` the Activity was 22200 cpm. `COc1cc(O)c(C(=O)CCc2ccc(O)cc2)c(O)c1Cc1c(OC)cc(O)c(C(=O)CCc2ccc(O)cc2)c1O` [PIEROTIN A] showed an Activity of 38100 cpm. Work on `COc1cc(O)c(C(=O)CCc2ccc(O)cc2)c2oc3cc(O)c(O)cc3c12` [PIEROTIN B] yielded an Activity of 22800 cpm. Work on `COc1cc(O)c(C(=O)CCc2ccc(O)cc2)c(O[C@@H]2O[C@H](CO)[C@@H](O)[C@H](O)[C@H]2OC(C)=O)c1` yielded an Activity of 46600 cpm. `O=C(CCc1ccc(O)cc1)c1c(O)cc(O)cc1O` [PHLORETIN] gave an Activity of 32700 cpm. `COc1cc(O)c(C(=O)CCc2ccc(O)cc2)c(O[C@@H]2O[C@H](CO)[C@@H](O)C(=O)[C@H]2O)c1` gave an Activity of 34200 cpm. In the case of `O=C(CCc1ccc(O)cc1)c1c(O)cc(O)cc1O[C@@H]1O[C@H](CO)[C@@H](O)[C@H](O)[C@H]1O` [PHLORIZIN], the Activity is reported as 33000 cpm.

Test: Inhibition of LPS-induced mouse B cells proliferation assessed as [3H]TdR incorporation at 1 uM […]
Format: functional
In short: as §1
Compound `COc1cc(O)c(C(=O)CCc2ccc(O)cc2)c(O[C@@H]2O[C@H](CO)[C@@H](O)[C@H](O)[C@H]2O)c1` [ASEBOTIN] has an Activity of 40700 cpm. For `COc1c(O[C@@H]2O[C@H](CO)[C@@H](O)[C@H](O)[C@H]2O)cc(C(=O)CCc2ccc(O)cc2)cc1O[C@@H]1O[C@H](CO)[C@@H](O)[C@H](O)[C@H]1O`, the Activity was 22800 cpm. In the case of `COc1cc(O)c(C(=O)CCc2ccc(O)cc2)c(O)c1` [ASEBOGENIN], the Activity is reported as 28300 cpm. `COc1cc(O)c(C(=O)CCc2ccc(O)c(O)c2)c(O[C@@H]2O[C@H](CO)[C@@H](O)[C@H](O)[C@H]2O)c1` showed an Activity of 22100 cpm. With `COc1cc(O)c(C(=O)CCc2ccc(O)cc2)c(O)c1Cc1c(OC)cc(O)c(C(=O)CCc2ccc(O)cc2)c1O` [PIEROTIN A] the Activity was 32700 cpm. Work on `COc1cc(O)c(C(=O)CCc2ccc(O)cc2)c2oc3cc(O)c(O)cc3c12` [PIEROTIN B] yielded an Activity of 28600 cpm. Work on `COc1cc(O)c(C(=O)CCc2ccc(O)cc2)c(O[C@@H]2O[C@H](CO)[C@@H](O)[C@H](O)[C@H]2OC(C)=O)c1` yielded an Activity of 45000 cpm. In the case of `O=C(CCc1ccc(O)cc1)c1c(O)cc(O)cc1O` [PHLORETIN], the Activity is reported as 29300 cpm. Compound `COc1cc(O)c(C(=O)CCc2ccc(O)cc2)c(O[C@@H]2O[C@H](CO)[C@@H](O)C(=O)[C@H]2O)c1` has an Activity of 35000 cpm. For `O=C(CCc1ccc(O)cc1)c1c(O)cc(O)cc1O[C@@H]1O[C@H](CO)[C@@H](O)[C@H](O)[C@H]1O` [PHLORIZIN], the Activity was 32400 cpm.

Test: Inhibition of LPS-induced mouse B cells proliferation assessed as [3H]TdR incorporation at 10 uM […]
Format: functional
In short: as §1
For `COc1cc(O)c(C(=O)CCc2ccc(O)cc2)c(O[C@@H]2O[C@H](CO)[C@@H](O)[C@H](O)[C@H]2O)c1` [ASEBOTIN], the Activity was 35200 cpm. In the case of `COc1c(O[C@@H]2O[C@H](CO)[C@@H](O)[C@H](O)[C@H]2O)cc(C(=O)CCc2ccc(O)cc2)cc1O[C@@H]1O[C@H](CO)[C@@H](O)[C@H](O)[C@H]1O`, the Activity is reported as 24600 cpm. In the case of `COc1cc(O)c(C(=O)CCc2ccc(O)cc2)c(O)c1` [ASEBOGENIN], the Activity is reported as 34100 cpm. `COc1cc(O)c(C(=O)CCc2ccc(O)c(O)c2)c(O[C@@H]2O[C@H](CO)[C@@H](O)[C@H](O)[C@H]2O)c1` showed an Activity of 24000 cpm. In the case of `COc1cc(O)c(C(=O)CCc2ccc(O)cc2)c(O)c1Cc1c(OC)cc(O)c(C(=O)CCc2ccc(O)cc2)c1O` [PIEROTIN A], the Activity is reported as 36500 cpm. `COc1cc(O)c(C(=O)CCc2ccc(O)cc2)c2oc3cc(O)c(O)cc3c12` [PIEROTIN B] showed an Activity of 3940 cpm. `COc1cc(O)c(C(=O)CCc2ccc(O)cc2)c(O[C@@H]2O[C@H](CO)[C@@H](O)[C@H](O)[C@H]2OC(C)=O)c1` gave an Activity of 29800 cpm. For `O=C(CCc1ccc(O)cc1)c1c(O)cc(O)cc1O` [PHLORETIN], the Activity was 30700 cpm. With `COc1cc(O)c(C(=O)CCc2ccc(O)cc2)c(O[C@@H]2O[C@H](CO)[C@@H](O)C(=O)[C@H]2O)c1` the Activity was 16400 cpm. For `O=C(CCc1ccc(O)cc1)c1c(O)cc(O)cc1O[C@@H]1O[C@H](CO)[C@@H](O)[C@H](O)[C@H]1O` [PHLORIZIN], the Activity was 30500 cpm.

Test: Inhibition of concanavalin A-induced mouse T cells proliferation assessed as [3H]TdR incorporation at 10 uM […]
Format: functional, T-cell
In short: as §1
Compound `COc1cc(O)c(C(=O)CCc2ccc(O)cc2)c(O[C@@H]2O[C@H](CO)[C@@H](O)[C@H](O)[C@H]2O)c1` [ASEBOTIN] has an Activity of 79600 cpm. Compound `COc1c(O[C@@H]2O[C@H](CO)[C@@H](O)[C@H](O)[C@H]2O)cc(C(=O)CCc2ccc(O)cc2)cc1O[C@@H]1O[C@H](CO)[C@@H](O)[C@H](O)[C@H]1O` has an Activity of 74100 cpm. `COc1cc(O)c(C(=O)CCc2ccc(O)cc2)c(O)c1` [ASEBOGENIN] gave an Activity of 58400 cpm. With `COc1cc(O)c(C(=O)CCc2ccc(O)c(O)c2)c(O[C@@H]2O[C@H](CO)[C@@H](O)[C@H](O)[C@H]2O)c1` the Activity was 33000 cpm. For `COc1cc(O)c(C(=O)CCc2ccc(O)cc2)c(O)c1Cc1c(OC)cc(O)c(C(=O)CCc2ccc(O)cc2)c1O` [PIEROTIN A], the Activity was 22600 cpm. With `COc1cc(O)c(C(=O)CCc2ccc(O)cc2)c2oc3cc(O)c(O)cc3c12` [PIEROTIN B] the Activity was 10800 cpm. `COc1cc(O)c(C(=O)CCc2ccc(O)cc2)c(O[C@@H]2O[C@H](CO)[C@@H](O)[C@H](O)[C@H]2OC(C)=O)c1` gave an Activity of 70100 cpm. In the case of `O=C(CCc1ccc(O)cc1)c1c(O)cc(O)cc1O` [PHLORETIN], the Activity is reported as 69400 cpm. `COc1cc(O)c(C(=O)CCc2ccc(O)cc2)c(O[C@@H]2O[C@H](CO)[C@@H](O)C(=O)[C@H]2O)c1` showed an Activity of 32000 cpm. `O=C(CCc1ccc(O)cc1)c1c(O)cc(O)cc1O[C@@H]1O[C@H](CO)[C@@H](O)[C@H](O)[C@H]1O` [PHLORIZIN] showed an Activity of 33000 cpm.

Test: Inhibition of concanavalin A-induced mouse T cells proliferation assessed as [3H]TdR incorporation at 0.1 uM […]
Format: functional, T-cell
In short: as §1
`COc1cc(O)c(C(=O)CCc2ccc(O)cc2)c(O[C@@H]2O[C@H](CO)[C@@H](O)[C@H](O)[C@H]2O)c1` [ASEBOTIN] gave an Activity of 89800 cpm. With `COc1c(O[C@@H]2O[C@H](CO)[C@@H](O)[C@H](O)[C@H]2O)cc(C(=O)CCc2ccc(O)cc2)cc1O[C@@H]1O[C@H](CO)[C@@H](O)[C@H](O)[C@H]1O` the Activity was 84800 cpm. `COc1cc(O)c(C(=O)CCc2ccc(O)cc2)c(O)c1` [ASEBOGENIN] gave an Activity of 79300 cpm. With `COc1cc(O)c(C(=O)CCc2ccc(O)c(O)c2)c(O[C@@H]2O[C@H](CO)[C@@H](O)[C@H](O)[C@H]2O)c1` the Activity was 66700 cpm. Work on `COc1cc(O)c(C(=O)CCc2ccc(O)cc2)c(O)c1Cc1c(OC)cc(O)c(C(=O)CCc2ccc(O)cc2)c1O` [PIEROTIN A] yielded an Activity of 75400 cpm. With `COc1cc(O)c(C(=O)CCc2ccc(O)cc2)c2oc3cc(O)c(O)cc3c12` [PIEROTIN B] the Activity was 76200 cpm. Work on `COc1cc(O)c(C(=O)CCc2ccc(O)cc2)c(O[C@@H]2O[C@H](CO)[C@@H](O)[C@H](O)[C@H]2OC(C)=O)c1` yielded an Activity of 83300 cpm. Work on `O=C(CCc1ccc(O)cc1)c1c(O)cc(O)cc1O` [PHLORETIN] yielded an Activity of 63900 cpm. Work on `COc1cc(O)c(C(=O)CCc2ccc(O)cc2)c(O[C@@H]2O[C@H](CO)[C@@H](O)C(=O)[C@H]2O)c1` yielded an Activity of 38300 cpm. With `O=C(CCc1ccc(O)cc1)c1c(O)cc(O)cc1O[C@@H]1O[C@H](CO)[C@@H](O)[C@H](O)[C@H]1O` [PHLORIZIN] the Activity was 36100 cpm.

Test: Inhibition of concanavalin A-induced mouse T cells proliferation assessed as [3H]TdR incorporation at 1 uM […]
Format: functional, T-cell
In short: as §1
Work on `COc1cc(O)c(C(=O)CCc2ccc(O)cc2)c(O[C@@H]2O[C@H](CO)[C@@H](O)[C@H](O)[C@H]2O)c1` [ASEBOTIN] yielded an Activity of 87200 cpm. With `COc1c(O[C@@H]2O[C@H](CO)[C@@H](O)[C@H](O)[C@H]2O)cc(C(=O)CCc2ccc(O)cc2)cc1O[C@@H]1O[C@H](CO)[C@@H](O)[C@H](O)[C@H]1O` the Activity was 74100 cpm. In the case of `COc1cc(O)c(C(=O)CCc2ccc(O)cc2)c(O)c1` [ASEBOGENIN], the Activity is reported as 80300 cpm. For `COc1cc(O)c(C(=O)CCc2ccc(O)c(O)c2)c(O[C@@H]2O[C@H](CO)[C@@H](O)[C@H](O)[C@H]2O)c1`, the Activity was 71400 cpm. `COc1cc(O)c(C(=O)CCc2ccc(O)cc2)c(O)c1Cc1c(OC)cc(O)c(C(=O)CCc2ccc(O)cc2)c1O` [PIEROTIN A] showed an Activity of 75000 cpm. With `COc1cc(O)c(C(=O)CCc2ccc(O)cc2)c2oc3cc(O)c(O)cc3c12` [PIEROTIN B] the Activity was 59000 cpm. In the case of `COc1cc(O)c(C(=O)CCc2ccc(O)cc2)c(O[C@@H]2O[C@H](CO)[C@@H](O)[C@H](O)[C@H]2OC(C)=O)c1`, the Activity is reported as 81600 cpm. `O=C(CCc1ccc(O)cc1)c1c(O)cc(O)cc1O` [PHLORETIN] gave an Activity of 75700 cpm. For `COc1cc(O)c(C(=O)CCc2ccc(O)cc2)c(O[C@@H]2O[C@H](CO)[C@@H](O)C(=O)[C@H]2O)c1`, the Activity was 26700 cpm. `O=C(CCc1ccc(O)cc1)c1c(O)cc(O)cc1O[C@@H]1O[C@H](CO)[C@@H](O)[C@H](O)[C@H]1O` [PHLORIZIN] gave an Activity of 35500 cpm.
